For data set [1], the system named is HEK 293T cells. The data set can be described thus: Cell uptake by flow cytometry of FITC-labeled peptides. It is filed as cell-based. In short, it runs like this: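 Suspended HEK 293T cells (3 × 10^5, DMEM with 10% FBS) were mixed with FITC-labeled peptides in DMEM (0.1% DMSO) at final 1, 10 and 20 μmol/L for 30 min at room temperature in the dark. They were spun at 500×g, washed in staining buffer, resuspended and run on a flow cytometer. Mean fluorescence from two independent experiments was normalized to a reference stapled peptide at 20 μmol/L.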
In general terms: In flow cytometry, cells or beads pass a laser one at a time.

Data set [2] deals with HEK 293T cells. The data set can be described thus: Cell uptake by confocal microscopy of FITC-labeled peptides. In kind it is cell-based. The conditions noted are these: FITC-labeled peptides at 10 μmol/L, 4 h. Put shortly: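 HEK 293T cells attached overnight, then received FITC-labeled peptides in DMEM (0.1% DMSO) at final 1, 10 and 20 μmol/L for 4 h at 37 °C, 5% CO2. After three PBS washes, cells were DAPI-stained (10 μg/mL, 10 min), washed, methanol-fixed 5 min and imaged by multiphoton laser scanning microscopy. The αB helix of KID served as control peptide.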

For data set [3], the system named is CREB-mediated gene transcription. As to the kind of experiment: CREB Renilla luciferase. It is filed as cell-based. The conditions noted are these: read-out: CREB inhibition IC50; inhibition of CREB-mediated gene transcription in HEK 293T cells, CRE-RLuc, 30 min peptide then Fsk 10 μmol/L for 5 h. Put shortly: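 HEK 293T cells were transfected for 3 h with 2 μg pCRE-RLuc (Renilla luciferase driven by three CRE copies) by lipofection, then replated overnight. Peptides at graded concentrations were added for 30 min before forskolin (10 μmol/L), then incubated 5 h at 37 °C. Lysate Renilla luciferase was normalized to well protein (RLU/μg) and expressed as % CREB activity. IC50 came from nonlinear regression.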

The test system of data set [4] is KIX/KID interaction. The conditions noted are these: up to 50 μmol/L; cited from earlier work.
The test system of data set [5] is CREB-mediated transcription. Conditions: read-out: IC50 in CREB Renilla luciferase reporter assay; cited from earlier work.

As usually defined, the IC50 is the point on the concentration scale where inhibition reaches its midpoint. Take `CC(=O)N[C@@H](Cc1ccc(O)cc1)CN(CC(=O)N[C@@H](CCCCN)CN(CC(=O)N[C@@H](Cc1ccccc1)CN(CC(=O)N[C@H]1CCCCNc2c(F)c(F)c(c(F)c2F)Sc2c(F)c(F)c(c(F)c2F)Sc2c(F)c(F)c(c(F)c2F)NCCCC[C@@H](CN(CC(=O)N[C@@H](C)CN(CC(N)=O)S(C)(=O)=O)S(C)(=O)=O)NC(=O)CN(S(=O)(=O)CC(C)C)C[C@H](CC(C)C)NC(=O)CN(S(=O)(=O)CCN)C1)S(=O)(=O)CC(C)C)S(=O)(=O)CCN)S(C)(=O)=O` [Compound S3]: the “Fold increase of cell uptake compared to linear L3 and stapled S1” value in data set [1] was roughly 4 fold. Further, the “Cell uptake by confocal imaging” value in data set [2] is “significant cell uptake”. Also, in data set [3], the IC50 is 66 µM.
As for `O=C(Nc1ccc(Cl)cc1)c1cc2ccccc2cc1OP(=O)(O)O` [KG-501], in data set [4], the “Inhibition of the KIX/KID interaction (in words)” value is “no significant inhibition”. Also, the IC50 in data set [5] is 5.4 µM.
